Experimental data: ChEMBL document CHEMBL4673248, “Discovery and Characterization of BAY 1214784, an Orally Available Spiroindoline Derivative Acting as a Potent and Selective Antagonist of the Human Gonadotropin-Releasing Hormone Receptor as Proven in a First-In-Human Study in Postmenopausal Women” (J Med Chem, 2020)

Tests used:
[1] = Maximum oral bioavailability in cynomolgus monkey liver microsomes based well stirred liver model; format: ADME, Macaca fascicularis, Microsome; details: read-out: Fmax
[2] = Intrinsic clearance in Han Wistar rat hepatocytes at 1 uM measured up to 90 mins by LC/MS/MS analysis; format: ADME, cell-based, Hepatocyte; details: Han Wistar, read-out: CLH (converted)
Cytochrome P450 2C8 = target: T1, Cytochrome P450 2C8 (Homo sapiens, UniProt P10632); experiment: Inhibition of CYP2C8 in human liver microsomes using amodiaquine as substrate by LC-MS/MS analysis; format: ADME
T1 sequence (P10632 whole entry): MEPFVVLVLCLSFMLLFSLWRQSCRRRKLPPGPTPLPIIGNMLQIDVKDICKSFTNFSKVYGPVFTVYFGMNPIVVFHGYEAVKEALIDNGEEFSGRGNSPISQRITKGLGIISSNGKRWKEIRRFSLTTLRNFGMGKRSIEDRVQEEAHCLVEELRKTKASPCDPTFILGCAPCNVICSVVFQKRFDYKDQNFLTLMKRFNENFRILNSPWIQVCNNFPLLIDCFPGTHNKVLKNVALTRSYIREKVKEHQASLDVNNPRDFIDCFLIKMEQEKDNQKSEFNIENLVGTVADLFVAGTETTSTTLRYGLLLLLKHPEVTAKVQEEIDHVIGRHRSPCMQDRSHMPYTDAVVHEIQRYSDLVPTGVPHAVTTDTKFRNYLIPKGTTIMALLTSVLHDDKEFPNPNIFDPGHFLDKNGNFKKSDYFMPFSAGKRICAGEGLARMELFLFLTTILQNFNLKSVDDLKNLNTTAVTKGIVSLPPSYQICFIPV

[3] = Lipophilicity, log D of the compound in pH 7.5 MeCN/H2O solution by reversed-phase HPLC analysis; format: physicochemical
Procedure, shortened: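 Indirect reversed-phase HPLC at pH 7.5, calibrated with n-alkan-2-ones C3–C16. Compounds applied as 0.67 mM DMSO stocks in MeCN/H2O (1:1).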

[4] = target: Mitogen-activated protein kinase 3 (Homo sapiens, UniProt P27361); experiment: Inhibition of MAPK3 (unknown origin)
[5] = Clearance in dog hepatocytes; format: ADME, cell-based, Canis lupus familiaris, Hepatocyte
Cytochrome P450 2C9 = Cytochrome P450 2C9 (Homo sapiens, UniProt P11712); experiment: Inhibition of CYP2C9 in human liver microsomes using diclofenac as substrate by LC-MS/MS analysis; format: ADME
Cytochrome P450 1A2 = target: T2, Cytochrome P450 1A2 (Homo sapiens, UniProt P05177); experiment: Inhibition of CYP1A2 in human liver microsomes using phenacetin as substrate by LC-MS/MS analysis; format: ADME
T2 sequence (P05177 whole entry): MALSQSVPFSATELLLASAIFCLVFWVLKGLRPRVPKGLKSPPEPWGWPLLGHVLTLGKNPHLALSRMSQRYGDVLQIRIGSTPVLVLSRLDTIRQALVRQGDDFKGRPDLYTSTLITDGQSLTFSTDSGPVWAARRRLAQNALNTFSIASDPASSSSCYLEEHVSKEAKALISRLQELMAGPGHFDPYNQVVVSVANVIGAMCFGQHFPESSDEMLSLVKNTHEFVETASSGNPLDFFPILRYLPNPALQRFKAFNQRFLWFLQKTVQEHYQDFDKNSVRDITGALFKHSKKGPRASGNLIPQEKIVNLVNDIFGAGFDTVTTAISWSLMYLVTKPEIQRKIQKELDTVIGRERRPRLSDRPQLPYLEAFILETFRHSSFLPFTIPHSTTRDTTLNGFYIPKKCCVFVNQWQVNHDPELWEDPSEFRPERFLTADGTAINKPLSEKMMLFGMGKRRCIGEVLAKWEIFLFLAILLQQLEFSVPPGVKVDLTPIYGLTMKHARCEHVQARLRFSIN

[6] = Maximum oral bioavailability in human hepatocytes; format: ADME, Hepatocyte; details: read-out: Fmax
[7] = Clearance in Wistar rat at 0.5 mg/kg, iv by LC-MS/MS analysis; format: ADME, organism-based; details: Wistar, in vivo
[8] = Maximum oral bioavailability in rat liver microsomes based well stirred liver model at 1 uM measured after 2 to 60 mins in presence of NADP generating system by LC-MS/MS analysis; format: ADME, Microsome; details: time 2-60 min, read-out: Fmax
Cynomolgus monkey = experiment: Suppression of orchiectomy-induced increase in plasma luteinizing hormone level in cynomolgus monkey at 20 mg/kg, po measured up to 24 hrs by RIA; format: functional, Macaca fascicularis; details: time hrs <=24
Procedure, shortened: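 Orchiectomized cynomolgus monkeys given a single oral dose of 20 mg/kg. Plasma LH suppression expressed relative to baseline levels.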

[9] = target: T3, Gonadotropin-releasing hormone receptor (Homo sapiens, UniProt P30968); experiment: Inhibition of Tag-lite green-labeled agonist binding to terbium fluorophore-labeled human N-terminal SNAP-tag GnRh receptor expressed in HEK293 cells by TR-FRET assay; format: cell-based
T3 sequence (P30968 whole entry): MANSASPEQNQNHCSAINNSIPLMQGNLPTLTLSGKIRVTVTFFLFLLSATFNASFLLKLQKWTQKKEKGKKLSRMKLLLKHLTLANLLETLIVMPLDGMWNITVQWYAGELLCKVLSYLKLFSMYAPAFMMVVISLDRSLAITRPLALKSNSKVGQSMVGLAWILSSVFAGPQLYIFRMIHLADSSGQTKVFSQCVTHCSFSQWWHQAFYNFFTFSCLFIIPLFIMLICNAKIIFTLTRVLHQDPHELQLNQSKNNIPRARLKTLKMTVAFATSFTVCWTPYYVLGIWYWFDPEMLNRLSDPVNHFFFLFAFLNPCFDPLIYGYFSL
Procedure, shortened: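 Frozen transiently transfected HEK293 with Tb-labelled SNAP-tag hGnRH-R, 5.6 × 10^4 cells/well in Tag-lite buffer. Green-labelled agonist 4 nM. Nonspecific wells received buserelin 10 µM. Incubated 60 min at rt, TR-FRET 520/495 nm ratio read.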

Cytochrome P450 3A4 = Cytochrome P450 3A4 (Homo sapiens, UniProt P08684); experiment: Inhibition of CYP3A4 in human liver microsomes using […] as substrate by LC-MS/MS analysis; format: ADME
[10] = Maximum oral bioavailability in dog hepatocytes; format: ADME, Canis lupus familiaris, Hepatocyte; details: read-out: Fmax
[11] = target: Voltage-gated inwardly rectifying potassium channel KCNH2 (Homo sapiens, UniProt Q12809); experiment: Inhibition of human ERG expressed in HEK293 cells assessed as reduction in channel inward tail current by whole cell voltage clamp assay; format: cell-based
[12] = target: Mitogen-activated protein kinase 14 (Homo sapiens, UniProt Q16539); experiment: Inhibition of MAPK14 (unknown origin)
Rattus norvegicus = experiment: Suppression of ovariectomized-induced increase in plasma luteinizing hormone level in po dosed Wistar Han rat measured up to 24 hrs; format: functional; details: time hrs <=24
Procedure, shortened: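 Ovariectomized rats given single oral doses, range 1 to 30 mg/kg. Plasma LH followed over time, with cetrorelix at 0.1 mg/kg sc as reference. ED50 calculated from the dose-response.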

[13] = Apparent permeability across apical to basolateral side in human Caco2 cells at 2 uM measured after 2 hrs by LC-MS/MS analysis; format: ADME, cell-based; details: Caco-2
Procedure, shortened: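 Caco-2 monolayers grown 15 d, integrity checked by TEER. Compound 2 µM added apical or basolateral in FCS-free HEPES carbonate buffer pH 7.2, incubated 2 h at 37 °C. Both compartments sampled before and after, analysed by LC-MS/MS after MeOH precipitation. Papp computed from receiver peak area, surface area and time. Efflux ratio taken as Papp B–A/Papp A–B.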

[14] = Maximum oral bioavailability in cynomolgus monkey hepatocytes; format: ADME, Macaca fascicularis, Hepatocyte; details: read-out: Fmax

Chain of Cytochrome P450 2C9 (P11712 whole entry): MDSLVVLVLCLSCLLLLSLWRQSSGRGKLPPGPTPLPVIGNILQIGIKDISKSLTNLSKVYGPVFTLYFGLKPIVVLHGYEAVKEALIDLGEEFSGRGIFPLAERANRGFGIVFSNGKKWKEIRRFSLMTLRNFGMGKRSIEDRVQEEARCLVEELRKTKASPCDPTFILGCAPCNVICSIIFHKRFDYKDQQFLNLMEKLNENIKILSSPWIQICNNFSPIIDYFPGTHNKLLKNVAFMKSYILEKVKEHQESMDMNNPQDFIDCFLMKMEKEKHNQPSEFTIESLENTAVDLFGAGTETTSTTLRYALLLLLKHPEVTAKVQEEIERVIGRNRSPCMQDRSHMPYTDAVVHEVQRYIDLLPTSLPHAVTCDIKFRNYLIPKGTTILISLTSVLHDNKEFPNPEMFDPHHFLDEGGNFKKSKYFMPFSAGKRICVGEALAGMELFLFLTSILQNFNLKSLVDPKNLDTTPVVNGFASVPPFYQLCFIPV
Chain of Cytochrome P450 3A4 (P08684 whole entry): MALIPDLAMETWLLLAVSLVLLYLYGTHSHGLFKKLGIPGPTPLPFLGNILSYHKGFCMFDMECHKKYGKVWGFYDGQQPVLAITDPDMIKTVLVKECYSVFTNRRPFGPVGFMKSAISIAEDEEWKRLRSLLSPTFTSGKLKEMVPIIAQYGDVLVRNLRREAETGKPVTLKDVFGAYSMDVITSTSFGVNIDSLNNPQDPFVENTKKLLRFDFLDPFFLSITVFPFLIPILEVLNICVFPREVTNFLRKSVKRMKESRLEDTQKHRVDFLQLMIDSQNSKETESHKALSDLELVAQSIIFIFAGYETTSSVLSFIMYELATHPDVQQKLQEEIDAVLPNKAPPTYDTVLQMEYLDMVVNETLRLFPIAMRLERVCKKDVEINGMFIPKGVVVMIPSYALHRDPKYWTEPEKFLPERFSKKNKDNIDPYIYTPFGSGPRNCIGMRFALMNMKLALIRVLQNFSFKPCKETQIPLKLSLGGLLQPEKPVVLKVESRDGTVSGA
Chain of Mitogen-activated protein kinase 3 (P27361 whole entry): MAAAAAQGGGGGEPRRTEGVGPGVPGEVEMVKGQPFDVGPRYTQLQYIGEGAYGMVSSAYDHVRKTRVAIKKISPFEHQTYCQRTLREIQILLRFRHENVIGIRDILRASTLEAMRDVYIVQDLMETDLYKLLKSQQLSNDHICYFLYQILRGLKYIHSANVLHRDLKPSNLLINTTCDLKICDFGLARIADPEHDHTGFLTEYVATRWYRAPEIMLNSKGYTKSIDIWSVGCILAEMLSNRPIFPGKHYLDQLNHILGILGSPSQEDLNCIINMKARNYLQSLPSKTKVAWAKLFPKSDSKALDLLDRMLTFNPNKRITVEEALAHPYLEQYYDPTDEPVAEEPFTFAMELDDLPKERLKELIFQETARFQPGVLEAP
Chain of Mitogen-activated protein kinase 14 (Q16539 whole entry): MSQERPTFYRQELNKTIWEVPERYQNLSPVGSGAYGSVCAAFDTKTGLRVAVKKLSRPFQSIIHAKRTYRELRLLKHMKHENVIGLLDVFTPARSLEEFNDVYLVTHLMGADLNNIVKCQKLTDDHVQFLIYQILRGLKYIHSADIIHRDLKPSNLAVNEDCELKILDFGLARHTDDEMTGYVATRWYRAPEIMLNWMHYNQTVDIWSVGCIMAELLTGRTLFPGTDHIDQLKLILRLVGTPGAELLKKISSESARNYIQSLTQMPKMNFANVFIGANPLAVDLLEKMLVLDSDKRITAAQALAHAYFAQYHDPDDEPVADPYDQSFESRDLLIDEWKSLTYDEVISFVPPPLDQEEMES
Chain of Voltage-gated inwardly rectifying potassium channel KCNH2 (Q12809 whole entry): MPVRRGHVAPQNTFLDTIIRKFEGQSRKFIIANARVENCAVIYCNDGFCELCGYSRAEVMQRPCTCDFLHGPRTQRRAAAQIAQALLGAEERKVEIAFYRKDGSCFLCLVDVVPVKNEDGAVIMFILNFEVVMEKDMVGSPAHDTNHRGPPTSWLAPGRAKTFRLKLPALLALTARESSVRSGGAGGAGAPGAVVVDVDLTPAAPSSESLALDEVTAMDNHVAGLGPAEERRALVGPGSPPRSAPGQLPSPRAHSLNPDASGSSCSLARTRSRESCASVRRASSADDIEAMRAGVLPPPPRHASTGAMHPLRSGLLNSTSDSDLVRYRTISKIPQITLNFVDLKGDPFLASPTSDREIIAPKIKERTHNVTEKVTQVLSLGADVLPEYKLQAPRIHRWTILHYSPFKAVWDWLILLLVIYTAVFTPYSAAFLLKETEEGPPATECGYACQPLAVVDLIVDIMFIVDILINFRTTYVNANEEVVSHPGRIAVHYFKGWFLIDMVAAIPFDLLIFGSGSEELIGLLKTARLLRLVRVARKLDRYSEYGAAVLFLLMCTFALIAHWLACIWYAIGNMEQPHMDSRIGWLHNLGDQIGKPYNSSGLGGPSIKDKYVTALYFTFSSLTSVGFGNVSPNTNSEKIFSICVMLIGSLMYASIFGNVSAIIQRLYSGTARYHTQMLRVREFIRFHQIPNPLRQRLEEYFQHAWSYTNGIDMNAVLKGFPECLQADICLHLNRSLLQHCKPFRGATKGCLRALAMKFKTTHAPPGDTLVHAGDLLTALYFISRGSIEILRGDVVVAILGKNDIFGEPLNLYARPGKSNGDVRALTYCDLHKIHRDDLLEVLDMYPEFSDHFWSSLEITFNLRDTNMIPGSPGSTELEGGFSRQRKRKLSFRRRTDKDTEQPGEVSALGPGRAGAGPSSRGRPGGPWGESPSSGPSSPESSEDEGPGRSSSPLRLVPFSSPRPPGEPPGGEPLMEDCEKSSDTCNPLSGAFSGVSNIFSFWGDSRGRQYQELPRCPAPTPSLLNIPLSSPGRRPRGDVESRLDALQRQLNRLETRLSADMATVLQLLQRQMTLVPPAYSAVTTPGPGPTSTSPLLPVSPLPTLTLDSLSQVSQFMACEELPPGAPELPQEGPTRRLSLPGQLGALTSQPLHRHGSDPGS

Fh [1]: 81%
CLint scaled at 1 µM [2]: 12.5 mL/min/kg
IC50 (Cytochrome P450 2C8): 1 µM
chromatographic logD [3]: 3.6
IC50 [4]: 4.9 µM
CLH [5]: 12.2 mL/min/kg
IC50 (Cytochrome P450 2C9): > 10 µM
IC50 (Cytochrome P450 1A2): > 10 µM
Fh [6]: 93%
clearance [7]: 9 mL/min/kg
Fh at 1 µM [8]: 91%
IC50 [9]: 0.027 µM
IC50 (Cytochrome P450 3A4): > 10 µM
Fh [10]: 65%
IC50 [12]: 10.7 µM
Papp A→B at 2 h, 2 µM [13]: 1.3 ×10⁻⁶ cm/s
Fh [14]: 72%
Compound: O=C(NCc1ncc(C(F)(F)F)cc1Cl)c1ccc2c(c1)C1(CCS(=O)(=O)CC1)[C@H](C1CC1)N2S(=O)(=O)c1ccc(F)cc1 [BAY-784]
Activity (Cynomolgus monkey): <=60%
IC50 [11]: > 10 µM
ED50 (Rattus norvegicus): 4.5 mg/kg
